Our source for the IC50 and EC50 values is ChEMBL document CHEMBL1132721, “Cyclobutane quisqualic acid analogues as selective mGluR5a metabotropic glutamic acid receptor ligands” (J Med Chem, 1999).

One may read the IC50 as the midpoint of a concentration-inhibition curve. One may read the EC50 as the midpoint of the concentration-response curve. Lower therefore signals an effect from little substance.

Molecules are shown by their SMILES. Some results are limits rather than exact numbers.

Experiment [1] is filed under the species Rattus norvegicus. Briefly: Inhibition of the sensitization of CA1 pyramidal neurons to depolarization by L-AP6 by the compound at a concentration of 200 uM before 20 minutes. The class given is functional, organism-based. Conditions: Pyramidal neuron.
In experiment [2] the target is Metabotropic glutamate receptor 5 (Homo sapiens, UniProt P41594). Put plainly: Compound was tested for the stimulation of Phosphoinositide (PI) hydrolysis in BHK cells expressing mGluR5a receptor. In kind it is functional, cell-based. In short, it runs like this: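 BHK570 cells stably expressing mGluR5a, kept under 2 μM methotrexate selection in DMEM with 5% heat-inactivated FBS, 2 mM glutamine and 5% CO2. Grown to 60–90% confluence, then labelled 16–20 h with 1 μCi/mL [3H]-myo-inositol. PI hydrolysis was measured by the Thomsen method and normalized to 100 000 DPM of total incorporated label. Mean ± SEM of 3–6 experiments; EC50 from concentration–response curves.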
Sequence of Metabotropic glutamate receptor 5 (P41594 whole entry): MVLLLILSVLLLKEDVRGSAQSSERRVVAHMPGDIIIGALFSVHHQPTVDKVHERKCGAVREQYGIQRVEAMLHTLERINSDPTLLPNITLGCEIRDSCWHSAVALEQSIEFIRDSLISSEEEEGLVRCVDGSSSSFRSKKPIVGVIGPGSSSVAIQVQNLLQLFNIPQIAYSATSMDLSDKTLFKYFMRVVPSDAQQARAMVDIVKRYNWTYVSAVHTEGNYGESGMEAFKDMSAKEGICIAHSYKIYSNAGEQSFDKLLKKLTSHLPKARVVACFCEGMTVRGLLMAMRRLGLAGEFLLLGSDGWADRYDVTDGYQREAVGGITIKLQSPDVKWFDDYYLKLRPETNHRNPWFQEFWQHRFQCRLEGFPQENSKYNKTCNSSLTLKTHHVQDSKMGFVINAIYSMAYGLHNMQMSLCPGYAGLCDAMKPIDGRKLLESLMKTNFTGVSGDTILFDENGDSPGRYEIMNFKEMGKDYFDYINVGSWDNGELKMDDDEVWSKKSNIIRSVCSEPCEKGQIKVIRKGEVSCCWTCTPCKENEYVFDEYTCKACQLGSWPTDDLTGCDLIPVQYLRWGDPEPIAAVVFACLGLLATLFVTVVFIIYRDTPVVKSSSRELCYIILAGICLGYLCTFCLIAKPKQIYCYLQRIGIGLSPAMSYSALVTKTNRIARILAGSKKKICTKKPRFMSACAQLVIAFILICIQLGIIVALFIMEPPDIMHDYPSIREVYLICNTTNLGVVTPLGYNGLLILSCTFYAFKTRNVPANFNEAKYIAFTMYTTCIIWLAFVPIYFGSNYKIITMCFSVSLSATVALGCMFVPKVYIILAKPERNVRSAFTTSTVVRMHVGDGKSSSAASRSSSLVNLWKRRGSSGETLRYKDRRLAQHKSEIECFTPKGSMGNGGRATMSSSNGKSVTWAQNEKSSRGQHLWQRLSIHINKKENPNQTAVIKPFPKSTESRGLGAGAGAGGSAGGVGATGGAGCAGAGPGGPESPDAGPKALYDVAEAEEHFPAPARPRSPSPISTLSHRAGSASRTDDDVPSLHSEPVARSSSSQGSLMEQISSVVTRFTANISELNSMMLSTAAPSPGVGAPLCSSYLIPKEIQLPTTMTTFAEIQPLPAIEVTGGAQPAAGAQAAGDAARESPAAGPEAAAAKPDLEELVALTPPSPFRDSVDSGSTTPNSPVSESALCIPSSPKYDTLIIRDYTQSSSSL

The species named for experiment [3] is Rattus norvegicus. Briefly: Compound was tested for the stimulation of Phosphoinositide (PI) hydrolysis in rat hippocampus. In kind it is functional, organism-based. In short, it runs like this:
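Slices of neonatal (6–11-day-old) Sprague–Dawley rat hippocampus, labelled with [3H]-myo-inositol. Inositol phosphate accumulation was expressed per 100 000 DPM of total incorporated radiolabel (lipid plus soluble IP fraction) under basal conditions. Concentration–response data were fit with Hill coefficient 1. Mean ± SEM of four experiments.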

The species named for experiment [4] is Rattus norvegicus. Put plainly: Inhibition of the sensitization of CA1 pyramidal neurons to depolarization by L-AP6 by the compound at a concentration of 200 uM after 20 minutes. Conditions: Pyramidal neuron. The class given is functional, organism-based.
For experiment [5], the species on record is Rattus norvegicus. Briefly: Inhibition of the sensitization of CA1 pyramidal neurons to depolarization by L-AP6 after reversal with L-alpha-AA. Conditions: Pyramidal neuron. The class given is functional, organism-based.
Experiment [6] concerns the target T1, Glutamate receptor ionotropic, AMPA (Rattus norvegicus, UniProt P19490+P19491+P19492+P19493). Put plainly: Inhibition of Ionotropic glutamate receptor AMPA mediated depolarization by the compound at a concentration of 200 uM after 20 minutes in rat.
Experiment [7] is filed under the species Rattus norvegicus. Put plainly: Inhibition of the sensitization of CA1 pyramidal neurons to depolarization by L-AP6 by the compound at a concentration of 400 uM after 20 minutes. The class given is functional, organism-based. Conditions: Pyramidal neuron.
Experiment [8] concerns the target T1, Glutamate receptor ionotropic, AMPA. Briefly: Inhibition of Ionotropic glutamate receptor AMPA mediated depolarization by the compound at a concentration of 400 uM after 20 minutes in rat.
The species named for experiment [9] is Rattus norvegicus. Put plainly: Inhibition of the sensitization of CA1 pyramidal neurons to depolarization by L-AP6 by the compound at a concentration of 400 uM before 20 minutes. In kind it is functional, organism-based. Conditions: Pyramidal neuron.
For experiment [10], the species on record is Rattus norvegicus. Put plainly: Inhibition of the sensitization of CA1 pyramidal neurons to depolarization by L-AP6 after reversal with L-alpha-AA by the compound at a concentration of 16 uM after 4 minutes. Conditions: Pyramidal neuron. In kind it is functional, organism-based. An outline of the steps: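 Rat hippocampal slices. The sensitization was reversed by treating the slices with 2 mM L-α-aminoadipic acid for 10 min.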

The species entered for experiment [11] is Rattus norvegicus. Briefly: Inhibition of the sensitization of CA1 pyramidal neurons to depolarization by L-AP6 by the compound at a concentration of 16 uM before 4 minutes. The class given is functional, organism-based. Conditions: Pyramidal neuron. An outline of the steps:
(§1)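 Rat hippocampal slices. Sensitization of CA1 neurons to phosphonate depolarization was measured in the QUIS-effect slice assay.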

Experiment [12] is filed under the species Rattus norvegicus. Put plainly: Inhibition of the sensitization of CA1 pyramidal neurons to depolarization by L-AP6 by the compound at a concentration of 16 uM after 4 minutes. The class given is functional, organism-based. Conditions: Pyramidal neuron. In short, it runs like this:
as §1

For `N[C@]1(C(=O)O)C[C@H](n2oc(=O)[nH]c2=O)C1`, the IC50 was above 10000 µM in the experiment filed under Rattus norvegicus [1], 7000 µM in the experiment listed under Rattus norvegicus [4], above 10000 µM in the experiment filed under Rattus norvegicus [5] and 69 µM in experiment [6]. Further, the EC50 in experiment [2] was 11 µM; in the experiment listed under Rattus norvegicus [3], 18 µM.

With `N[C@]1(C(=O)O)C[C@@H](n2oc(=O)[nH]c2=O)C1`, the IC50 in the experiment listed under Rattus norvegicus [7] was above 10000 µM; in experiment [8], 390 µM; in the experiment filed under Rattus norvegicus [9], above 10000 µM. For the same compound, the concentration giving a half-maximal response (EC50) was found to be 49 µM in [2] and 53 µM in the experiment listed under Rattus norvegicus [3].

Take `N[C@@H](Cn1oc(=O)[nH]c1=O)C(=O)O` [QUISQUALATE]: the IC50 in the experiment listed under Rattus norvegicus [10] is 1900 µM; in the experiment filed under Rattus norvegicus [11] it was above 10000 µM; in the experiment filed under Rattus norvegicus [12], 40 µM.
